# Screens: PubChem, The Scripps Research Institute Molecular Screening Center
# TCR CD3 inh – human TCR-CD3 binding inhibition. TAMRA-labeled TCR probe fluorescence, biochemical. inhibition, % at 9.4 µM. hit rate 0.37% among 360,000; in the data active means inhibition above about 19%;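 further: recombinant mutant TCR 2C K166C tagged with TAMRA read by polarization; 0% = receptor in buffer alone and 100% = receptor with positive control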
# SIAE inh – inhibitors of human sialic acid acetylesterase SIAE. AID 1053197. SIAE FP-Rh probe binding, fluorescence polarization. hit rate 0.69% among 370,000. inhibition, % at 9.66 µM;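 active means inhibition above a cutoff: mean of compounds within the control limits plus 3 SD of those, cut at about 17% in these data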;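 further: 0% = plate median of compound wells and 100% = probe without SIAE protein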
# Target sequence (Q9HAT2 whole entry, looked up): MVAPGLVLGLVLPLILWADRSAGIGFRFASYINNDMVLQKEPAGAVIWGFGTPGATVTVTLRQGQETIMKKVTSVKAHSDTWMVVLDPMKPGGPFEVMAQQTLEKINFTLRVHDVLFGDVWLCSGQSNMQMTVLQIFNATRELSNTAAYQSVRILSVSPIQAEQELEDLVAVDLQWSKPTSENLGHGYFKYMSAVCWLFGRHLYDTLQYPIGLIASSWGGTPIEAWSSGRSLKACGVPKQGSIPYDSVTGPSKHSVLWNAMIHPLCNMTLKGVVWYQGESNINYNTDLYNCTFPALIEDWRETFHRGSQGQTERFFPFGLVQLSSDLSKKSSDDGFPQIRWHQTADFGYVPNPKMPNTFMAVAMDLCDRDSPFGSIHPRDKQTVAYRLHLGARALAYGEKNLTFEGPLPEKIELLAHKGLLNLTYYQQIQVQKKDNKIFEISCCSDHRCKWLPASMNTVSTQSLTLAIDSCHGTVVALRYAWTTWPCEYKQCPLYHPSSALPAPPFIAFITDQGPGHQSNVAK
# ABHD4 inh – inhibitors of mouse ABHD4. Q8VD66. purified mABHD4, FP-Rh probe fluorescence polarization. inhibition, % at 8.92 µM. hit rate 0.54% among 370,000. AID 720543;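 active means inhibition exceeding the mean over every tested compound plus 3 SD, cut at about 30% in these data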;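 further: 0% = plate median of compound wells and 100% = S159A mutant with DMSO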
#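 assay system = mABHD4 protein | compound dosing = single nominal dose of 8.92 µM, 0.89% DMSO final | read-out basis = percent inhibition of probe binding, normalized to plate controls | schedule = Enzyme–compound pre-incubation 45 min, then probe 60 min, both 25 °C | detection = fluorescence polarization, excitation 525 nm, emission 598 nm, BODIPY TMR filters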
# TDP2 inh – TDP2 (human) inhibition, absorbance primary screen. recombinant TDP2, T5PNP hydrolysis, p-nitrophenol absorbance 415 nm. inhibition, % at 12.8 µM. hit rate 0.34% among 370,000. AID 720702;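 active means inhibition above the mean of all tested compounds plus 3 SD, set per campaign, cut at about 25% in these data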;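 further: 0% = DMSO with enzyme and 100% = buffer with substrate but no TDP2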
#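 Test system: human TDP2 enzyme; Input: 120 nM TDP2 per well; Buffer or medium: Mg2+-containing Tris-HCl buffer, pH 7.5; Reagent: 5 mM T5PNP; Dosing: 12.8 µM single point, 1% DMSO; Incubation: reaction 2 h, 37 °C; Detection: p-Nitrophenol epi absorbance; Read-out: % inhibition relative to enzyme-containing and enzyme-free wells; Replicates: single well per compound.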
# LEDGF integ inh – blocks HIV-1 LEDGF/p75-dependent DNA integration. AID 743269. inhibition, % at 3.7 µM. TR-FRET IN-LEDGF/p75 DNA integration, Eu/Cy5. hit rate 0.64% among 370,000;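 active means inhibition above the screen-wide mean plus 3 SD, cut at about 13% in these data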;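 further: signal is the Cy5 over europium emission ratio at 671 and 618 nm; 0% = plate median of compound wells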
# HTRA1 inh – HTRA1 (human) protease inhibition; recombinant HTRA1, FP-rhodamine activity-based probe, fluorescence polarization; inhibition, % at 5.96 µM; hit rate 0.5% among 340,000; in the data active means inhibition above about 36%;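 further: 0% = enzyme with DMSO and 100% = wells lacking enzyme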
# TDP2 confirm – human TDP2 inhibition, confirmation | inhibition, % at 12.8 µM | shares compounds with TDP2 inh | hit rate 22% among 1,100 | recombinant human TDP2, absorbance read-out; in the data active means inhibition above about 25%;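 further: 0% = vehicle with enzyme and 100% = no enzyme buffer only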
# IN multimer act – activates HIV-1 integrase multimerization in LEDGF counter-screen; TR-FRET HIV-1 integrase multimerization, biochemical; hit rate 17% among 2,000; activation, % at 7.7 µM; shares compounds with LEDGF integ inh; in the data active means activation above about 8.9%
# TRFRET interf – TR-FRET optical interference, LEDGF/p75 integration counter-screen. shares compounds with LEDGF integ inh. TR-FRET optical interference counterscreen, HIV-1 IN multimerization. inhibition, % at 7.7 µM. 2,000 tested, under 10 active. AID 1053135;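 active means inhibition above the mean over all tested compounds plus 3 SD, which no compound reached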;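 further: 0% = integrase with antibodies and DMSO and 100% = antibodies without integrase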
# LEDGF integ conf – LEDGF/p75-dependent HIV-1 integration inhibition, confirmation. hit rate 36% among 2,000. shares compounds with LEDGF integ inh. TR-FRET LEDGF/p75-dependent HIV-1 integration, biochemical. inhibition, % at 3.7 µM; in the data active means inhibition above about 14%
# Active calls of the source: *; nt = no result shown. An excerpt weighted towards active compounds, which were near 2.2% of everything screened.
SMILES,TCR CD3 inh,SIAE inh,ABHD4 inh,TDP2 inh,LEDGF integ inh,HTRA1 inh,TDP2 confirm,IN multimer act,TRFRET interf,LEDGF integ conf
COc1cc(/C=C2\C(=O)N(c3ccc(NC(C)=O)cc3)N=C2c2ccccc2)ccc1O,-11,14,14,54*,44*,7,12,4,-21,-1
O=S(=O)(Nc1ccc(O)c2ccccc12)c1cccs1,4,5,46*,50*,26*,24,30*,2,-9,13
CC(=O)c1cccc(-c2ccc3c(=O)[nH]c(Nc4ccccc4)cc3c2)c1,6,-18,7,57*,21*,14,52*,4,-14,71*
O=c1[nH]c(Nc2ccccc2)cc2cc(Br)ccc12,-2,7,22,83*,35*,5,58*,2,-6,58*
CCCCN(C)C(=O)c1cn(C)c2ccc(S(=O)(=O)N3CCC(C)CC3)cc2c1=O,nt,nt,nt,nt,nt,6,nt,nt,nt,nt
CCC[C@@H](/C=C/C(=O)OC(C)(C)C)Sc1ccc(OC)cc1,nt,-2,2,6,-6,nt,nt,nt,nt,nt
CC(/C=C/c1ccc(C)o1)=C\C(=O)O,-1,6,2,0,5,-1,nt,nt,nt,nt
COc1cc(/C=N/NC(=O)c2cccc([N+](=O)[O-])c2)ccc1OCc1ccccc1,3,-2,4,14,6,-5,nt,nt,nt,nt
C(=NN=C(NN=Cc1cccs1)NN=Cc1cccs1)c1cccs1,-3,4,4,54*,34*,24,-1,0,-1,-11
CC(C)C[C@H](NC1(C(=O)NCCc2c[nH]c3ccccc23)CCC1)C(=O)NCCCc1ccccc1,nt,2,-6,-22,4,nt,nt,nt,nt,nt
O=C(NNC(=O)c1cccs1)c1ccco1,-4,0,2,-2,0,-5,nt,nt,nt,nt
Cc1nnc(N/N=C/c2cccc(OCc3ccc(Cl)c(Cl)c3)c2)n1N,2,7,0,62*,57*,-17,2,-1,2,-4
COc1ccc(OC)c(Nc2cc3ccccc3c(=O)[nH]2)c1,-5,10,29,68*,17*,6,61*,6,-20,65*
O=C(NNc1nc2c(F)cccc2s1)c1ccc(F)cc1,-7,8,7,13,-1,11,nt,nt,nt,nt
Cn1ccc2c(N3CCOCC3)cc3c(c21)C1CCC3O1 (configuration not stated),-3,1,10,4,0,nt,nt,nt,nt,nt
COC(=O)C1=C(C)N(C)C(=NCc2ccc3c(c2)OCO3)NC1c1cccc(F)c1 (configuration not stated),4,2,-3,5,-2,nt,nt,nt,nt,nt
COc1ccccc1-c1ccc(SCC(=O)NC2CCCC2)nn1,-4,-7,-6,37*,5,5,-10,nt,nt,nt
Cc1c(C=O)c(C=O)c(C)n1Cc1ccccc1,-3,0,19,25*,22*,6,1,-2,11,12
COc1ccc(N(C)C(=O)Nc2ccc3nsnc3c2)cc1,0,-1,6,95*,56*,16,7,-3,10,5
Nc1[nH]c(C(=O)c2ccccc2)c(-c2cccnc2)c1C(=O)NCCc1c[nH]c2ccccc12,nt,-2,5,-8,2,nt,nt,nt,nt,nt
CCCCn1c(NC(=O)c2ccc(Br)o2)c(S(=O)(=O)c2ccccc2)c2nc3ccccc3nc21,5,3,6,67*,17*,8,23,0,-2,21*
O=c1cc(-c2ccccc2)[nH]n1-c1nc2ccccc2[nH]1,6,8,12,6,3,20,nt,nt,nt,nt
CC(C)(C)C1=CC(CC(N)=O)(C(C)(C)C)OC1=O (configuration not stated),-6,1,-3,5,-5,nt,nt,nt,nt,nt
COc1ccc(CCNC(=O)c2cccs2)cc1OC,-6,-1,2,4,1,1,nt,nt,nt,nt
COc1ccccc1NC(=O)COC(=O)c1ccc([N+](=O)[O-])s1,-3,-6,-1,32*,17*,33,24,0,-2,44*
SMILES,TCR CD3 inh,SIAE inh,ABHD4 inh,TDP2 inh,LEDGF integ inh,HTRA1 inh,TDP2 confirm,IN multimer act,TRFRET interf,LEDGF integ conf
O=S(=O)(c1ccc(-c2ccon2)s1)N1CCCC1,-5,-2,0,26*,0,-2,5,nt,nt,nt
O=C(CSc1nnc(-c2ccccc2Br)o1)N1CCOCC1,-3,15,-3,3,2,1,nt,nt,nt,nt
Cc1[nH]n(-c2ccccc2)c(=O)c1C(c1ccc(C(=O)O)cc1)c1c(C)[nH]n(-c2ccccc2)c1=O,1,3,7,99*,34*,16,25*,6,-20,14*
C=CCCC(=O)N1CCC(C(=O)NC2CCCc3ccccc32)CC1 (configuration not stated),nt,-2,1,3,2,nt,nt,nt,nt,nt
COc1ccc(O)c(C(c2c(C)[nH][nH]c2=O)c2c(C)[nH][nH]c2=O)c1,-1,8,11,73*,22*,23,73*,0,-1,12
CCCN(CC(=O)Nc1ccccc1OC)C(=O)CNC(=O)c1ccc(C)s1,5,-3,3,3,-4,0,nt,nt,nt,nt
CC(=O)Nc1sc2c(c1-c1nc3ccccc3s1)CNC2,nt,-1,10,2,1,nt,nt,nt,nt,nt
COc1ccccc1/C=C1/C(=O)N(c2ccccc2)N=C1C,-5,7,-10,80*,52*,4,14,2,-10,5
O=C(Cc1ccccc1)NN1C(=O)/C(=C/c2ccc(C(=O)O)cc2)SC1=S,4,-1,-5,26*,0,-4,5,nt,nt,nt
Cc1[nH]c2ccccc2c1/C=N/Nc1nncn1N,0,9,2,74*,74*,-4,4,3,-17,1
CCN1CCN(CC#CCOc2ccccc2OC)CC1,1,10,15,29*,-3,7,8,nt,nt,nt
COc1ccc(OC)c(S(=O)(=O)N2CCCC(c3noc(-c4ccc(C)cc4)n3)C2)c1 (configuration not stated),nt,3,1,3,4,nt,nt,nt,nt,nt
CCCCn1c(NS(=O)(=O)c2ccccc2)c(S(=O)(=O)c2ccc(C)cc2)c2nc3ccccc3nc21,-3,5,-4,89*,23*,17,95*,2,-6,73*
